Most compounds without a hit are left out; they make up all but 1.9% or so of the library.
HIF activator = HIF pathway transcriptional activators, primary screen, cell-based, U2OS HRE-luciferase, luminescence; activation, % at 7.5 µM (by protocol); 300,000 tested, 0.32% active; AID 1910, 2009; U2OS HRE-luciferase reporter; normalized: DMSO 0%, desferrioxamine 100%;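 active means mean activation of at least 10% of the iron chelator positive control signal, with at least half of replicates also reaching 10%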
ABHD5 PLIN5 PPI = ABHD5-PLIN5 interaction inhibitors, primary screen, cell lysate, split luciferase complementation, luminescence | Perilipin-5 (Homo sapiens) + 1-acylglycerol-3-phosphate O-acyltransferase ABHD5 (Homo … | Split G. princeps luciferase complementation, 4 h | inhibition, % at 4 µM | 360,000 tested, 0.78% active;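 active means inhibition above the mean inhibition across every tested compound plus 3 SD, cut at about 22% in these data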;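 further: 0% = DMSO only wells and the 100% control is not disclosed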
GAA850 FXN act = FXN promoter activators, primary screen, cell-based, luciferase luminescence, HEK293 lucGAA850 | HEK293 lucGAA850 FXN promoter luciferase reporter, 24 h; percent of 10 µM SAHA response | activation, % at 6 µM | 360,000 tested, 0.56% active | AID 540364, 2011;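 active means activation above the average of all compounds screened plus 3 SD, cutoff fixed separately per campaign, cut at about 7.5% in these data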;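 further: 0% = DMSO wells and 100% = 10 µM SAHA wells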
Rad51 HR inh = human RAD51 strand exchange inhibitors, primary screen, biochemical, fluorescence. 200,000 tested, 0.085% active. hRad51 DNA strand exchange, fluorescence dequenching. DNA repair protein RAD51 homolog 1 (Homo sapiens), Q06609. inhibition, % at 10 µM;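 active means inhibition above 40% at the single screening dose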;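 further: 0% = DMSO control wells and 100% = blanks with heterologous ssDNA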
Target sequence (Q06609 whole entry, looked up): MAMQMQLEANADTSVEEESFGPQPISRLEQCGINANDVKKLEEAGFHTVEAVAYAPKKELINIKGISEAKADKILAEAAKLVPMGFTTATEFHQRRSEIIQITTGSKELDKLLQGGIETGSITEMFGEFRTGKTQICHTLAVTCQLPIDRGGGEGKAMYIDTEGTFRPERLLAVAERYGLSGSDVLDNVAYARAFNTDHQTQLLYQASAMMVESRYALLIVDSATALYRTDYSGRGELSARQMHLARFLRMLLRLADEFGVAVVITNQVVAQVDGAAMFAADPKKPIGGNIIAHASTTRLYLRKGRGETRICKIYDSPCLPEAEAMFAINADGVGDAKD
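Read-out basis: percent inhibition relative to plate controls and blanks / Assay system: human Rad51 nucleoprotein filaments preassembled on unlabelled ssDNA / Timing: filaments 15 min 37 °C, then compound 30 min / Control set: per-plate controls and blanks / Technique: fluorescence dequenching at 485/520 nm / Compound: 10 µM final, single point / Also added: Fluorescein- and BHQ1-tagged 47-mer duplex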
TAG inh = inhibitors of triacylglycerol accumulation, primary screen, cell-based, uHTS, fluorescence, H9c2; inhibition, % at 12.5 µM; H9c2 cells, Nile Red lipid (TAG) fluorescence; cells loaded with 200 µM oleic acid; AID 651582, 2012; 230,000 tested, 0.66% active;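 active means pattern-corrected inhibition of lipid staining of at least 50% with the nuclear-stain viability signal not falling by more than 50%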;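 further: 0% = DMSO wells and 100% = triacsin C control wells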
Hsp70 activator = Hsp70 transcriptional activators, primary screen, cell-based, HeLa, Hsp70 promoter luciferase, luminescence, 10 µM; HeLa Hsp70 promoter luciferase reporter; scaled: vehicle 0, proteasome-inhibitor control 100%; AID 1203, 2008; 200,000 tested, 0.04% active; activation, % at 10 µM;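 active means activation above the mean across all tested compounds plus 3 SD, cutoff set per campaign, cut at about 5.5% in these data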;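 further: 100% = MG132 at 30 µM as the positive control and 0% = DMSO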
ABHD5-PLIN5 conf = ABHD5-PLIN5 interaction inhibitors, confirmation, biochemical, luminescence; shares compounds with ABHD5 PLIN5 PPI; AID 651612, 2012; 2,200 tested, 67% active; inhibition, % at 4 µM; in the data active means inhibition above about 23%;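 further: 0% = DMSO vehicle wells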
HNF4 counter = HNF4 dimerization inhibitors, counter-screen for ABHD5-PLIN5 interaction inhibitor project, biochemical, split-luciferase complementation, luminescence; inhibition, % at 4 µM; shares compounds with ABHD5 PLIN5 PPI; 2,200 tested, 77% active; AID 651674, 2012;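 active means mean inhibition across replicate wells exceeding the computed hit threshold, cut at about 13% in these data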;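 further: light from luciferase halves that rejoin when HNF4 fusion proteins dimerize; 0% = DMSO only wells and the 100% control is not given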
Numbers without * were called inactive; . = not tested or not shown.

SMILES	HIF activator	ABHD5 PLIN5 PPI	GAA850 FXN act	Rad51 HR inh	TAG inh	Hsp70 activator	ABHD5-PLIN5 conf	HNF4 counter
O=S(=O)(c1ccc(Br)cc1)N1CCCc2ccccc21	1.8	-4.1	0.2	.	-17.5	.	.	.
Cc1cccn2c(=O)c3cc(C(=O)NCCc4ccccc4)c(=N)n(Cc4ccco4)c3nc12	-1.1	25.5*	-2.1	.	.	.	6.0	17.0*
COc1ccc(C(C)=O)cc1CC1(C)C(=O)Nc2ccc(OC(F)(F)F)cc21 (stereo unspecified)	.	-5.2	-1.4	.	8.4	.	.	.
COC(=O)c1ccc(N/N=C/c2cc([N+](=O)[O-])cc(OC)c2O)cc1	-0.4	-0.9	0.1	-17.4	10.6	0.1	.	.
Cc1ccc(-c2csc(Nc3ccc(S(N)(=O)=O)cc3)n2)o1	0.0	32.0*	0.8	-16.0	7.4	-0.3	64.9*	99.8*
Cc1ccc(/C=C/C(=O)NCc2cccs2)o1	0.3	24.5*	2.8	-8.9	0.9	-0.3	14.4	18.0*
Cc1ccc(S(=O)(=O)N2CCOC23CCN(C(=O)c2ccc(Cl)cc2Cl)CC3)cc1	0.4	-5.1	-0.4	.	.	.	.	.
O=C(c1cccc(S(=O)(=O)N2CCCC2)c1)N1CCOCC1	.	4.0	0.6	.	7.6	.	.	.
CCN(c1ccccc1)S(=O)(=O)c1ccc(Oc2ccccc2)c(N)c1	.	6.7	1.7	.	-1.8	.	.	.
Nc1sccc1C(=O)NCc1ccccc1	.	35.9*	.	.	.	.	13.9	49.0*
COc1ccc(OC)c(-c2csc(NC(=O)Cc3ccc(F)cc3)n2)c1	1.3	-6.1	2.1	.	.	.	.	.
O=[N+]([O-])c1ccc(O)c(/C=N/n2c(CO)nc3ccccc32)c1	1.6	1.9	-0.1	4.3	-2.2	.	.	.
CCN1CCC(O)(/C=C/c2ccc(C(C)C)cc2)C(C(=O)/C=C/c2ccc(C(C)C)cc2)C1 (stereo unspecified)	.	66.8*	1.7	.	66.2*	.	77.7*	79.3*
Fc1ccc(C2CC(c3ccco3)=Nc3ccccc3S2)cc1 (stereo unspecified)	2.8	46.0*	1.8	14.0	-6.7	0.1	-0.1	69.3*
O=C(Nc1ccccc1N1CCOCC1)C1=NN(c2ccccc2)C(=O)CC1	.	1.7	0.5	.	-1.8	.	.	.
Cc1c(C2(O)CCCCC2)[nH]c2ccc(C(F)(F)F)cc12	.	-11.2	-2.6	.	-17.3	.	.	.
CCc1cc(C(c2ccc(OC)c(OC)c2)N2CCOCC2)c(NC(=O)c2ccccc2)s1 (stereo unspecified)	-30.0	33.0*	1.9	12.7	.	-0.4	99.1*	86.4*
O=[N+]([O-])c1ccc(C2CC(c3ccccc3)=Nc3ccccc3S2)cc1 (stereo unspecified)	2.1	79.1*	2.4	16.8	.	.	25.9*	88.5*
COc1cccc(-n2nc(C(C)=O)c(C#N)c2-c2ccco2)c1	0.4	-6.9	2.4	.	.	-0.4	.	.
Cc1ccc(-c2csc(NC(=O)c3ccc(-c4ccccc4)cc3)n2)o1	1.4	55.2*	1.0	1.9	30.6	-0.2	25.2*	26.7*
O=C1C=C(c2ccc(F)cc2OCc2ccccc2)C[C@@H](c2ccc(Cl)cc2)C1	.	-1.7	1.1	.	-26.2	.	.	.
CCOc1ccc(NC(=O)CN(C)C(=O)C2CC(=O)N(Cc3ccco3)C2)cc1OCC (stereo unspecified)	.	23.3*	0.3	.	27.1	.	28.6*	23.7*
O=c1[nH]oc2cc(Cl)ccc12	-0.1	0.2	-1.1	4.6	-3.6	.	.	.
O=c1[nH]c(/C=C\c2cccc(O)c2)nc(O)c1[N+](=O)[O-]	0.4	51.6*	1.1	.	-3.6	.	52.1*	42.9*
O=C(O)CCC(=O)Nc1ccc(SSc2ccc(NC(=O)CCC(=O)O)cc2)cc1	-0.9	43.9*	0.5	.	.	.	46.5*	115.0*
SMILES	HIF activator	ABHD5 PLIN5 PPI	GAA850 FXN act	Rad51 HR inh	TAG inh	Hsp70 activator	ABHD5-PLIN5 conf	HNF4 counter
CN(C)CCNC(=O)c1ccc(COc2ccc(Cl)cc2Cl)cc1	-0.1	26.8*	1.5	7.5	28.6	-0.1	15.5	1.9
O=C(Cn1cnc(S(=O)(=O)N2CCCCC2)c1)NCc1ccco1	0.6	3.4	0.3	.	.	.	.	.
CCOc1cc(/C=C2\COc3ccccc3C2=O)cc(Br)c1OCC(=O)N(C)C	-5.8	77.2*	-7.1	.	.	.	86.2*	93.9*
O=C1/C(=C\c2ccncc2)CCc2ccccc21	7.2	31.8*	2.0	.	13.3	.	63.3*	60.0*
Cc1ccc(-c2nc(C)sc2CC(=O)NCc2ccco2)cc1	0.7	27.5*	2.9	-6.0	-4.3	-0.1	26.8*	32.6*
Cc1ccc2oc(-c3ccc(C)c(NC(=O)Cc4cccs4)c3)nc2c1	0.6	-7.8	-1.4	.	18.0	-0.3	.	.
COc1cc(OC)c(C(=O)c2ccccc2[N+](=O)[O-])c(OC)c1	.	-8.3	-0.8	.	-10.2	.	.	.
O=C(c1cccc(Cl)c1)N1CCC(=O)N(C(CO)Cc2ccccc2)CC1 (stereo unspecified)	0.1	-3.5	-0.6	-6.0	0.7	.	.	.
N#CC1C(=O)c2ccccc2C1c1ccccc1 (stereo unspecified)	.	72.8*	2.5	.	3.5	.	7.7	98.2*
Oc1ccccc1-c1csc(-c2ccccc2)n1	1.7	-1.2	3.4	-2.0	7.4	0.1	.	.
CNC(=O)c1nnsc1S(=O)c1ccc(Cl)cc1 (stereo unspecified)	-0.1	66.7*	-14.9	3.3	.	-0.1	85.0*	103.9*
CC(/C=C\c1ccccc1)=C/C(=O)O	-0.3	-2.1	2.1	-14.2	11.9	.	.	.
Cc1cccc(C)c1-n1nnnc1C1(C)CCC(=O)N1CC1CCCCC1 (stereo unspecified)	.	9.7	.	.	.	.	.	.
Cc1ccc2c(c1)/C(=C/c1ccccc1C)C(=O)N2	-1.5	7.2	1.3	.	.	.	.	.
Cc1cc2cc(OCc3ccccc3)ccc2n1C	-0.8	-2.4	2.8	.	.	.	.	.
CSc1c(SCc2ccccc2)cnn(-c2ccccc2)c1=O	-0.1	7.2	5.2	-4.7	.	0.2	.	.
Cc1cccc(NC(=O)c2cc(NC(=O)C3CCCCC3C(=O)O)ccc2N2CCOCC2)c1 (stereo unspecified)	0.6	0.2	0.7	.	9.4	.	.	.
